From ChEMBL document CHEMBL1121825, “A potent, new, sedative--hypnotic agent: 5,7-dihydro-5,5,7,7-tetramethyl-3-(3-nitrophenyl)furo[3,4-e]-as-triazine 4-oxide” (J Med Chem, 1981) come the findings set out here.

Series [1] has as its system Mus musculus. The series is described as follows: Ability to reinduce anesthesia in mice as a measure of in vivo sedative-hypnotic activity. The format is functional. In a few lines:
(§1)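 Male Royal Hart mice (20–25 g) were anesthetized with hexobarbital 70.0 mg/kg iv. While they were regaining the righting reflex, compound was given ip. Reinduction was scored as loss of righting reflex for 10 min. ED50 (mg/kg) is the dose reinducing anesthesia in 50% of mice, estimated by probit analysis (Miller–Tainter).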

Series [2] concerns Felis catus. The series is described as follows: Tested to induce segmental reflexes in cat when given at a dose of 1-4 mg/Kg intravenously; Caused respiratory failure and death. It is filed as organism-based. Conditions: in vivo, iv. In outline: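 Chloralose-anaesthetised intact cats. The monosynaptic patellar reflex was evoked by solenoid-hammer tendon tap and the knee jerk recorded. The polysynaptic flexor reflex was recorded as tibialis anticus contraction on electrical popliteal nerve stimulation.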

The test system of series [3] is Monkey. Briefly: Tested for its activity towards cebus monkey sleep relative to methaqualone at 3-9 hours of duration; 4-64 times potent. It is filed as functional.
The test system of series [4] is Monkey. The series is described as follows: Sleep latency in cebus monkey sleep was determined; shortened (65-85% at the threshold sleep-inducing dose). It is filed as functional.
For series [5], the system named is Mus musculus. Briefly: Compound was tested for mortality in mice when administered intravenously. The format is functional. The conditions noted are these: iv.
The test system of series [6] is Mus musculus. Briefly: Ataxia effect in mice when the compound was administered ip. It is filed as functional. In outline: (§2)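 Modified Irwin behavioral screen in male Royal Hart mice (20–25 g), dosed ip or orally, observed for 2 h after dosing. ED50 (mg/kg) estimated by probit analysis (Miller–Tainter), or evaluation at the highest nontoxic dose used. At least 20 animals per drug; ± SE.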

Series [7] relates to Mus musculus. Briefly: Ataxia effect in mice when the compound was administered po. The format is functional. In outline:
as §2

The subject of series [8] is Mus musculus. Briefly: Compound was tested for rotarod motor coordination in mice when administered intravenously. The format is functional. Conditions: iv. For orientation: In the rotarod test animals must keep their balance on a rotating rod.
Series [9] has as its system Mus musculus. The series is described as follows: Compound was tested for rotarod motor coordination in mice when administered perorally. The format is functional. Conditions: po. In a few lines: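 Modified Dunham–Miya rotarod test. Groups of five male Royal Hart mice (20–25 g) were trained on a 15 rpm corrugated rod for 60–90 s, then retested 30 and 60 min after drug or saline (ip or oral). Percent change in riding time versus controls; ED50 is the dose giving a 50% decrease, by probit analysis.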

Series [10] relates to Mus musculus. The series is described as follows: Compound was tested for tonic convulsions when administered intraperitoneally. The format is functional. Conditions: ip. In a few lines: (§3)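 Groups of five male Royal Hart mice (20–25 g) received test drug ip or orally 1 h before seizure induction with SaH 41-178 (50.0 mg/kg ip). ED50 is the dose preventing tonic convulsions or death in 50% of animals, by probit analysis.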

For series [11], the system named is Mus musculus. The series is described as follows: Reinduction of anesthesia in mice when administered perorally was tested. The conditions noted are these: po. The format is functional.
The test system of series [12] is Mus musculus. The series is described as follows: Righting reflex effect in mice when the compound was administered intraperitoneally. The format is functional. The conditions noted are these: ip. In outline: as §2
For series [13], the system named is Mus musculus. The series is described as follows: Hypomotility effect in mice when the compound was administered intraperitoneally. The format is functional. Conditions: ip. In outline: as §2
In series [14] the test system is Mus musculus. Briefly: Prehensile effect in mice when the compound was administered intravenously. It is filed as functional. The conditions noted are these: iv.
The subject of series [15] is Mus musculus. Briefly: Prehensile effect in mice when the compound was administered perorally. It is filed as functional. Conditions: po. In outline: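 Oral dosing of male Royal Hart mice (20–25 g), scored by a modified Irwin behavioural screen. ED50 (mg/kg) estimated by probit analysis; at least 20 animals per drug.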
A short description of series [16]: Acute toxicity in mice after 2 hours administration ip. It is filed as organism-based. The conditions noted are these: mouse, in vivo. In outline:
(§4)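 Male Royal Hart mice (20–25 g) dosed intraperitoneally or orally; deaths scored at 2 h and 72 h. LD50 (mg/kg) estimated by probit analysis (Miller–Tainter), with at least 20 animals per drug.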

Series [17] in a line: Acute toxicity in mice after 2 hours administration perorally. The format is organism-based. The conditions noted are these: mouse, in vivo, po. In a few lines:
as §4

The nature of series [18]: Acute toxicity in mice after 72 hours administration ip. The conditions noted are these: mouse, in vivo. The format is organism-based. In outline: as §4
Series [19] can be described thus: Acute toxicity in mice after 72 hours administration perorally. The format is organism-based. The conditions noted are these: mouse, in vivo, po. In a few lines: as §4
Series [20] in a line: Acute toxicity in rats after 2 hours of administration perorally. Conditions: rat, in vivo, po. The format is organism-based. In outline: (§5)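 Male Wistar rats (130–160 g) dosed orally; lethality read at 2 h and 72 h. LD50 (mg/kg) derived by probit analysis (Miller–Tainter), using a minimum of 20 animals per drug.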
The nature of series [21]: Acute toxicity in rats after 72 hours of administration perorally. The format is organism-based. The conditions noted are these: rat, in vivo, po. In a few lines:
as §5

The subject of series [22] is Mus musculus. The series is described as follows: Righting reflex effect in mice when the compound was administered perorally. The conditions noted are these: po. The format is functional. In a few lines:
as §2

The subject of series [23] is Mus musculus. The series is described as follows: Compound was tested for tonic convulsions when administered perorally. The format is functional. Conditions: po. In a few lines:
as §3

The test system of series [24] is Rattus norvegicus. The series is described as follows: Hypomotility effect in rats when administered perorally. Conditions: po.
Series [25] relates to Rattus norvegicus. Briefly: Ataxia effect in rats when the compound was administered perorally. Conditions: po.
Series [26] has as its system Rattus norvegicus. Briefly: Righting reflex effect in rats when the compound was administered perorally. The conditions noted are these: po.
For series [27], the system named is Mus musculus. The series is described as follows: Tested for ability to reinduce anesthesia in mice when administered intraperitoneally as a measure of in vivo sedative-hypnotic activity; D represents Toxic. It is filed as functional, organism-based. In a few lines:
as §1

Where only a bound is given, the exact number is not on record here.

As to `CC1(C)OC(C)(C)c2nc(-c3ccc4ccccc4n3)nnc21`, the 50% effect level in series [1] (ED50) was put at a dose of 168 mg/kg.
Take `CC1(C)OC(C)(C)c2nc(-c3ccncc3)nnc21`: the ED50 (commonly the dose that gives a 50% effect, or the effect in half of the subjects) in series [1] was determined as 56.2 mg/kg.
On to `CC1(C)OC(C)(C)c2c1nnc(-c1cccc([N+](=O)[O-])c1)[n+]2[O-]`, for which the Activity entry in series [2] is “Caused respiratory failure and death”. The Relative potency in series [3] came to 4. In series [4], the Sleep latency is recorded as 65%. Moreover, the ED50 in [5] is 54 mg/kg; in [6] it was 130 mg/kg; in series [7], 39 mg/kg; in series [8], 51 mg/kg; in [9], > 1000 mg/kg; in series [1] it was 72 mg/kg. Also, the ED50 in series [10] worked out at 54 mg/kg; in series [11] it was 72 mg/kg; in series [12], 123 mg/kg; in series [13], 50 mg/kg; in [14] it was 125 mg/kg; in [15], 54 mg/kg. For the same compound, the median effective dose (ED50) in [22] is 55 mg/kg; in [23], > 1000 mg/kg; in series [24] it was 37 mg/kg; in series [25], 39 mg/kg; in [26] it was 118 mg/kg. For the same compound, the figures for the LD50 at 2 h in series [16], in [17] and in [20] were > 400 mg/kg, > 400 mg/kg and > 800 mg/kg, respectively. Further, the LD50 (usually the dose at which mortality reaches 50%) at 72 h is > 235 mg/kg in series [18], > 400 mg/kg in series [19] and > 800 mg/kg in series [21].
In [1], `CC1(C)OC(C)(C)c2nc(-c3cccc([N+](=O)[O-])c3)nnc21` yielded an ED50 of 68.8 mg/kg.
As to `CC1(C)OC(C)(C)c2c1nnc(-c1ccc(F)cc1)[n+]2[O-]`, in series [1], the ED50 came to 500 mg/kg.
The same measure, in the same setting: the figure for `CC1(C)OC(C)(c2ccccc2)c2nnc(-c3cccc([N+](=O)[O-])c3)nc21` (centres undefined) is 800 mg/kg.
Same read-out and setting: the figure for `CC1(C)OC2(CCCCC2)c2c1nnc(-c1ccccc1)[n+]2[O-]` is 183 mg/kg; for `CC1(C)OC(C)(C)C(N=N)=C1O` it is 133 mg/kg.
Same read-out and setting: as for `CC1(C)OC(C)(C)c2nc(-c3ccccc3)nnc21`, the figure is 167 mg/kg; as for `CC1(C)OC(C)(C)c2c1nnc(-c1ccccc1)[n+]2[O-]`, 163 mg/kg.
In turn, `CC1(C)OC(C)(C)c2nc(-c3cccc(C(F)(F)F)c3)nnc21` yielded an ED50 in [1] of 500 mg/kg.
`Cc1ccc(-c2nnc3c([n+]2[O-])C(C)(C)OC3(C)C)cc1C`: in series [1], the 50% effect level (ED50) was put at a dose of 133 mg/kg.
Same read-out and setting: as for `CC1(C)OC(C)(C)c2nc(Cc3ccccc3)nnc21`, the figure is 25 mg/kg.
For `CCOC(=O)c1nnc(-c2ccccn2)nc1O`, in series [27], the ED50 result is “Toxic”.
For the compound `CC1(C)C=CC(C)(C)c2nc(-c3cccc(S(N)(=O)=O)c3)nnc21`, it took a dose of 1000 mg/kg to reach the 50% effect level in [1] (ED50).
On the same count and under the same terms, as for `CC1(C)OC(C)(C)c2c1nnc(-c1cc([N+](=O)[O-])cc([N+](=O)[O-])c1)[n+]2[O-]`, the figure is 500 mg/kg.
Consider `Cc1nnc(-c2ccccn2)nc1C`, for which the ED50 result in [27] was “Toxic”.
Turning to `CC1(C)OC(C)(C)c2c1nnc(-c1cccc(Cl)c1)[n+]2[O-]`, the ED50 in [1] was found to be 500 mg/kg.
`CC1(C)Cc2nnc(-c3cccc([N+](=O)[O-])c3)[n+]([O-])c2C(C)(C)O1` had an ED50 in series [1] of 500 mg/kg.
